Reference: ChEMBL document CHEMBL1811809, “Design, synthesis and in vitro drug release investigation of new potential 5-FU prodrugs” (Eur J Med Chem, 2011)

Assays:
[1] = test system: MCF7; experiment: Antiproliferative activity against human MCF7 cells after 48 hrs by resazurin reduction test; type: functional, cell-based; details: MCF7, 48 h
How it was run: (§1)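 MCF 7 and PA 1 cells were kept as monolayers in MEM with 10% fetal calf serum, 1 mM pyruvate, vitamins, non-essential amino acids and gentamicin, at 37 °C and 5% CO₂. Cells were seeded at 5 × 10³ per well, left 16 h, then exposed continuously for 48 h; DMSO was 0.5% (v/v).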

[2] = Antiproliferative activity against human fibroblasts after 48 hrs by resazurin reduction test; type: cell-based; details: Fibroblast
[3] = test system: PA-1; experiment: Antiproliferative activity against human PA1 cells after 48 hrs by resazurin reduction test; type: functional, cell-based; details: PA-1, 48 h
How it was run: as §1, with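 “(v/v). Resazurin in serum- and phenol red-free MEM was added for 1 h at 37 °C, fluorescence read at ex 530/em 590 nm, and IC₅₀ taken from blank-corrected percent-of-control curves.” for “(v/v).”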

[4] = Stability of the compound in MEM assessed as degradation half life at 37 degC by HPLC analysis; type: physicochemical
How it was run: (§2)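 Each compound came from a 10 mM stock in methanol or methanol/acetonitrile 85:15, diluted 1:10 into PBS, MEM or human plasma and held at 37 ± 2 °C. Aliquots taken over time were quenched with equal-volume 10 mM ammonium formate pH 3, centrifuged, filtered, diluted 3:10 and run on gradient HPLC-UV (ammonium formate pH 3/acetonitrile; 264/258 nm). Half-lives came from log concentration versus time plots, usually in triplicate.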

[5] = Stability of the compound in PBS buffer assessed as degradation half life at 37 degC by HPLC analysis; type: physicochemical; how it was run: as §2
[6] = Stability of the compound assessed as degradation half life in presence of plasma at 37 degC by HPLC analysis; type: ADME, cell-free; how it was run: as §2

Row | SMILES | IC50 [1] | IC50 [2] | IC50 [3] | half-life [4] | half-life [5] | half-life [6]
1 | CC(=O)OC[C@H]1O[C@@H](n2cc(F)c(=O)[nH]c2=O)[C@H](F)[C@@H](OC(C)=O)[C@@H]1OC(C)=O | > 50 µM | > 50 µM | > 50 µM |  |  | 
2 | CC(=O)OC[C@H]1O[C@@H](NC(=O)Cn2cc(F)c(=O)[nH]c2=O)[C@H](F)[C@@H](OC(C)=O)[C@@H]1OC(C)=O | > 50 µM | > 50 µM | > 50 µM |  |  | 
3 | CC(=O)OC[C@H]1O[C@@H](NC(=O)CNC(=O)n2cc(F)c(=O)[nH]c2=O)[C@H](F)[C@@H](OC(C)=O)[C@@H]1OC(C)=O | 11 µM | 6.4 µM | 3 µM | 2 min | 3 min | 6 min
4 | CC(=O)OC[C@H]1O[C@@H](NC(=O)CCCNC(=O)n2cc(F)c(=O)[nH]c2=O)[C@H](F)[C@@H](OC(C)=O)[C@@H]1OC(C)=O | 23 µM | 15 µM | 6 µM | 6 min | 8 min | 10 min
5 | CC(=O)OC[C@H]1O[C@@H](NC(=O)CCCCCNC(=O)n2cc(F)c(=O)[nH]c2=O)[C@H](F)[C@@H](OC(C)=O)[C@@H]1OC(C)=O | 8.1 µM | 5 µM | 4 µM | 8 min | 11 min | 17 min
6 | CC(=O)OC[C@H]1O[C@@H](NC(=O)CCCN(C)C(=O)n2cc(F)c(=O)[nH]c2=O)[C@H](F)[C@@H](OC(C)=O)[C@@H]1OC(C)=O | > 50 µM | > 50 µM | > 50 µM |  |  | 
7 | CC(=O)OC[C@H]1O[C@@H](Oc2ccc(N(C)C(=O)n3cc(F)c(=O)[nH]c3=O)cc2)[C@H](F)[C@@H](OC(C)=O)[C@@H]1OC(C)=O | > 50 µM | > 50 µM | > 50 µM |  |  | 
8 | O=c1[nH]cc(F)c(=O)[nH]1 [FLUOROURACIL] |  | 11 µM | 5 µM |  |  | 
